ChEMBL document CHEMBL4308914, “Discovery of potent, low-absorbable sodium-dependent glucose cotransporter 1 (SGLT1) inhibitor SGL5213 for type 2 diabetes treatment” (Bioorg Med Chem, 2019)

Key:
[1] = Drug uptake in Sprague-Dawley rat kidney at 0.3 mg/kg, iv administered as single dose after 2 hrs by LCMS analysis; type: ADME, organism-based; details: read-out: Drug uptake
Method in brief: (§1)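 Fasted male SD rats given single i.v. dose in saline; animals euthanized at 2, 24 and 72 h, kidneys homogenized in purified water and unchanged drug measured by LC-MS/MS (ng/g tissue). Mean ± SD of three animals; 72 h level also expressed relative to 2 h value.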

[2] = Drug uptake in Sprague-Dawley rat kidney at 0.3 mg/kg, iv administered as single dose after 24 hrs by LCMS analysis; type: ADME, organism-based; details: read-out: Drug uptake; method in brief: as §1
[3] = Drug uptake in Sprague-Dawley rat kidney at 0.3 mg/kg, iv administered as single dose after 72 hrs by LCMS analysis; type: ADME, organism-based; details: read-out: Drug uptake; method in brief: as §1
[4] = Drug uptake in Sprague-Dawley rat kidney assessed as unchanged drug level at 0.3 mg/kg, iv administered as single dose after 72 hrs by LCMS analysis relative to control; type: ADME, organism-based; details: in vivo; method in brief: as §1
[5] = Drug excretion in bile duct cannulated Sprague-Dawley rat urine at 2 mg/kg, iv administered as single dose after 24 hrs by LCMS analysis; type: ADME, organism-based; details: read-out: Drug excretion
Method in brief: (§2)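 Bile duct-cannulated SD rats given single i.v. dose in saline; urine and bile collected over 24 h. Unchanged drug quantified by LC-MS/MS and expressed as cumulative % of dose; mean ± SD of three animals.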

[6] = Drug excretion in bile duct cannulated Sprague-Dawley rat bile at 2 mg/kg, iv administered as single dose after 24 hrs by LCMS analysis; type: ADME, organism-based; details: read-out: Drug excretion; method in brief: as §2
[7] = target: T1, Sodium/glucose cotransporter 1 (Homo sapiens, UniProt P13866); assay: Inhibition of human SGLT1 expressed in CHOK1 cells assessed as reduction in sodium-dependent glucose uptake after 30 mins in presence of [14C]-methyl-alpha -D-glucopyranoside by microbeta counting method; type: cell-based
T1 sequence (P13866 whole entry): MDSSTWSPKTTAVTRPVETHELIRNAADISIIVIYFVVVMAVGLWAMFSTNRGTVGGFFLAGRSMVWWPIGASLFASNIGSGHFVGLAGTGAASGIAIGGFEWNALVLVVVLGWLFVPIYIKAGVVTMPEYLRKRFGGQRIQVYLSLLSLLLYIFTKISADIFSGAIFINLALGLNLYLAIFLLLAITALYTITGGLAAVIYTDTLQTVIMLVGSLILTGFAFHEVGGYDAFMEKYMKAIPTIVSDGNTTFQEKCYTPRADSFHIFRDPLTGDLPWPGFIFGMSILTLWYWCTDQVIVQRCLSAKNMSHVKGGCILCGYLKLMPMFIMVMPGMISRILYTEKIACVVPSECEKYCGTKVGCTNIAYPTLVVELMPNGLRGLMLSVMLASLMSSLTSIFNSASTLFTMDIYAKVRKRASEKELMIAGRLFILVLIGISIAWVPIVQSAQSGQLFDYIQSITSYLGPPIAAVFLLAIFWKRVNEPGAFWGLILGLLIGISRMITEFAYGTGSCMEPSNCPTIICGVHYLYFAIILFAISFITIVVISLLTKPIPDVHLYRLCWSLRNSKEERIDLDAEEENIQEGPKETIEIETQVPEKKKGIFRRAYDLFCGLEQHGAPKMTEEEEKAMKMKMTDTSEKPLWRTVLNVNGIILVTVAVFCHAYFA
Method in brief: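 CHO-K1 cells stably expressing human SGLT1, preincubated 20 min in Na-free choline buffer (pH 7.4). Uptake buffer (140 mM NaCl, HEPES/Tris pH 7.4) with 0.1 mM methyl-α-D-glucopyranoside plus [14C] tracer and test compound, 30 min at 37 °C. Cells washed, lysed in NaOH, radioactivity counted. Choline-for-Na buffer as background. Six concentrations; IC50 vs untreated control; mean of at least two experiments.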

[8] = target: T2, Sodium/glucose cotransporter 2 (Homo sapiens, UniProt P31639); assay: Inhibition of human SGLT2 expressed in CHOK1 cells assessed as reduction in sodium-dependent glucose uptake after 1 hr in presence of [14C]-methyl-alpha -D-glucopyranoside by microbeta counting method; type: cell-based
T2 sequence (P31639 whole entry): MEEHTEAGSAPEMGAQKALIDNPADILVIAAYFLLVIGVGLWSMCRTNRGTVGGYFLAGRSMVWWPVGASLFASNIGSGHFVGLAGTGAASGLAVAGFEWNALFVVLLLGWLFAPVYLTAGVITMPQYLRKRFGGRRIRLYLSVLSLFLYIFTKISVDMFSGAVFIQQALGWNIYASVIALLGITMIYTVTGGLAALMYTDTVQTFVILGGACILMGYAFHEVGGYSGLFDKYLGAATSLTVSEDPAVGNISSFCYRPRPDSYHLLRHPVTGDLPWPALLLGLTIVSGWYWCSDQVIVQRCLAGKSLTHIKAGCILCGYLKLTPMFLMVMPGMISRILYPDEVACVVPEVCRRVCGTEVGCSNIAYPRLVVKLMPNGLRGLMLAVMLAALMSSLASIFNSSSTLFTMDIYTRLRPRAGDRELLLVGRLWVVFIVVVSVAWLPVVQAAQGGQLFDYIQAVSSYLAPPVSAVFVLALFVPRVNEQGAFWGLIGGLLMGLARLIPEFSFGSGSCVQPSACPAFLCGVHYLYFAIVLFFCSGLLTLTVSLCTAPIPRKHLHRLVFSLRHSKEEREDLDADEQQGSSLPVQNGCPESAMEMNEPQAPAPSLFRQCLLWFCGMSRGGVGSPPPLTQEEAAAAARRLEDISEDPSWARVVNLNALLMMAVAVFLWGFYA
Method in brief: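 Human SGLT2 stably expressed in CHO-K1 cells; 20 min Na-free choline pretreatment, then Na+ uptake buffer pH 7.4 with 1 mM methyl-α-D-glucopyranoside containing [14C] label plus compound, 1 h at 37 °C. Washed, NaOH lysis, scintillation counting; Na-free buffer for background. IC50 from six concentrations relative to uninhibited uptake; mean of at least two experiments.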

[9] = Permeability of the compound at pH 7.4 by PAMPA assay; type: ADME; details: read-out: permeability
Method in brief: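 PAMPA at pH 7.4: filter coated with GIT-0 lipid; donor compartment holds compound in universal buffer at 25 μM or 5 μM; permeability reported as ×10⁻⁶ cm/s.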

| IC50 [7] [nM] | IC50 [8] [nM] | SMILES | other results |
| --- | --- | --- | --- |
| 55 | 69 | Cc1cc(/C=C/C(C)(C)C(=O)NC(C)(C)CO)ccc1Cc1cc([C@@H]2O[C@H](CO)[C@@H](O)[C@H](O)[C@H]2O)c(O)cc1C(C)C | Papp [9]: 0.5 ×10⁻⁶ cm/s |
| 22 | 10 | Cc1cc(C)c([C@@H]2O[C@H](CO)[C@@H](O)[C@H](O)[C@H]2O)cc1Cc1ccc(/C=C/C(C)(C)C(=O)NC(C)(C)CO)cc1 |  |
| 12500 | 2130 | Cc1cc(C)c([C@@H]2O[C@H](CO)[C@@H](O)[C@H](O)[C@H]2O)cc1Cc1ccc(/C=C/C(C)(C)C(=O)NC(C)(C)CO)cc1C(C)C |  |
| 23 | 19 | CC(C)c1cc(O)c([C@@H]2O[C@H](CO)[C@@H](O)[C@H](O)[C@H]2O)cc1Cc1ccc(/C=C/C(C)(C)C(=O)NC(C)(C)CO)cc1 |  |

Continued, compound first:

| SMILES | IC50 [7] [nM] | IC50 [8] [nM] | other results |
| --- | --- | --- | --- |
| Cc1cc(O)c([C@@H]2O[C@H](CO)[C@@H](O)[C@H](O)[C@H]2O)cc1Cc1ccc(CCNC(=O)NC(CO)(CO)CO)cc1 |  |  | concentration at 2 h [1]: 1900 ng/g; concentration at 24 h [2]: 1110 ng/g; concentration at 72 h [3]: 803 ng/g; Drug uptake [4]: 42%; dose excreted at 24 h [5]: 36.2%; dose excreted at 24 h [6]: 30.2% |
| COc1cc(C(C)C)c(Cc2ccc(/C=C/C(C)(C)C(=O)NC(C)(C)C(=O)N3CCN(C)CC3)cc2C)cc1[C@@H]1O[C@H](CO)[C@@H](O)[C@H](O)[C@H]1O | 55 | 281 |  |
| Cc1cc(C)c([C@@H]2O[C@H](CO)[C@@H](O)[C@H](O)[C@H]2O)cc1Cc1ccc(/C=C/C(C)(C)C(=O)NC(C)(C)CO)cc1F | 34 | 17 |  |
| COc1cc(/C=C/C(C)(C)C(=O)NC(C)(C)CO)ccc1Cc1cc([C@@H]2O[C@H](CO)[C@@H](O)[C@H](O)[C@H]2O)c(C)cc1C | 1170 | 798 |  |
